This note sets out measurements from ChEMBL document CHEMBL1125937, “Nucleosides and nucleotides. 100. 2'-C-cyano-2'-deoxy-1-beta-D-arabinofuranosyl-cytosine (CNDAC): design of a potential mechanism-based DNA-strand-breaking antineoplastic nucleoside” (J Med Chem, 1991).

≈ marks a conversion by molar mass, not a printed value.

What all share (type): functional, cell-based
The subject of one assay is HOS-TE85. Put plainly: Inhibitory effect tested in vitro for the growth of Osteosarcoma MNNG-HOS cell line. The settings on record: Homo sapiens. The method, boiled down: (§1)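 MTT assay: tumor cells seeded at 1 × 10^4 per well, incubated 72 h with or without compound, then MTT added and OD 570 nm read. % inhibition = [1 − OD sample/OD control] × 100. IC50 is the concentration giving 50% inhibition of cell growth.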

The test system of the next assay is PC-9. Put plainly: Inhibitory effect tested in vitro for the growth of Lung adenocarcinoma PC-9 cell line. As to conditions: Homo sapiens. The method, boiled down: as §1
The next assay has as its system ST-KM-1. The assay can be described thus: Inhibitory effect tested in vitro for the growth of Stomach adenocarcinoma ST-KM cell line. As to conditions: Homo sapiens. The gist of the method:
as §1

The test system of the next assay is SW480. The assay can be described thus: Inhibitory effect tested in vitro for the growth of colon adenocarcinoma SW-480 cell line. As to conditions: Homo sapiens. The gist of the method:
as §1

The subject of a further assay is PC-8. Put plainly: Inhibitory effect tested in vitro for the growth of Lung adenocarcinoma PC-8 cell line. The settings on record: Homo sapiens. The method, boiled down:
as §1

In the next assay the test system is SK-ES1. The assay can be described thus: Inhibitory effect tested in vitro for the growth of Osteosarcoma SK-ES-1 cell line. The settings on record: Homo sapiens. The gist of the method:
as §1

In a further assay the test system is KHOS-321H. The assay can be described thus: Inhibitory effect tested in vitro for the growth of Osteosarcoma KHOS-321H cell line. As to conditions: Homo sapiens. The method, boiled down:
as §1

The subject of the next assay is QG-56. Put plainly: Inhibitory effect tested in vitro for the growth of Lung squamous-cell carcinoma QG-56 cell line. As to conditions: Homo sapiens. The gist of the method: as §1
The next assay has as its system NUGC-4. The assay can be described thus: Inhibitory effect tested in vitro for the growth of Stomach adenocarcinoma NUGC-4 cell line. As to conditions: Homo sapiens. The gist of the method: as §1
The test system of a further assay is PC-3. Put plainly: Inhibitory effect tested in vitro for the growth of Lung adenocarcinoma PC-3 cell line. The settings on record: Homo sapiens. The gist of the method: as §1
In the next assay the test system is PC-13. The assay can be described thus: Inhibitory effect tested in vitro for the growth of Lung adenocarcinoma PC-13 cell line. The settings on record: Homo sapiens, in the assay text read “Lung large-cell carcinoma” for “Lung adenocarcinoma”. The method, boiled down:
as §1

For the next assay, the system named is MKN-28. Put plainly: Inhibitory effect tested in vitro for the growth of Stomach adenocarcinoma MKN- 28 cell line. As to conditions: Homo sapiens. The gist of the method: as §1
A further assay relates to OST. The assay can be described thus: Inhibitory effect tested in vitro for the growth of Osteosarcoma OST cell line. The settings on record: Homo sapiens. The gist of the method: as §1
In the next assay the test system is MKN-7. The assay can be described thus: Inhibitory effect tested in vitro for the growth of Stomach adenocarcinoma MKN-7 cell line. The settings on record: Homo sapiens. The method, boiled down: as §1
In another assay the test system is MKN-1. Put plainly: Inhibitory effect tested in vitro for the growth of Stomach adenocarcinoma MKN-1 cell line. The settings on record: Homo sapiens. The method, boiled down:
as §1

With `Nc1ccn([C@@H]2O[C@H](CO)[C@@H](O)[C@H]2O)c(=O)n1` [CYTIDINE], the IC50 in the assay on HOS-TE85 was 2.6 µg/mL (≈ 10.7 µM); with PC-9, 1.6 µg/mL (≈ 6.58 µM); in the assay with ST-KM-1, over 100 µg/mL; in the assay on SW480, over 100 µg/mL; with PC-8, 0.28 µg/mL (≈ 1.15 µM); with SK-ES1, 0.09 µg/mL (≈ 0.37 µM). Also, the IC50 in the assay with KHOS-321H was 0.27 µg/mL (≈ 1.11 µM); with QG-56, over 100 µg/mL; in the assay on NUGC-4, over 100 µg/mL; with PC-3, over 100 µg/mL; in the assay with PC-13, over 100 µg/mL; with MKN-28, 4.5 µg/mL (≈ 18.5 µM). For the same compound, the half-maximal inhibitory concentration (IC50) in the assay with OST was over 100 µg/mL.

For `N#C[C@H]1[C@H](O)[C@@H](CO)O[C@H]1n1ccc(N)nc1=O` [TAS-109], the half-inhibitory concentration (IC50) with HOS-TE85 worked out at 6.8 µg/mL (≈ 27 µM); in the assay with MKN-7 it was 1.4 µg/mL (≈ 5.55 µM); in the assay on PC-9, 4.4 µg/mL (≈ 17.4 µM); in the assay on ST-KM-1, 2.8 µg/mL (≈ 11.1 µM); with SW480, 0.27 µg/mL (≈ 1.07 µM); in the assay on PC-8, 4.6 µg/mL (≈ 18.2 µM). The half-inhibitory concentration (IC50) came to 2.2 µg/mL (≈ 8.72 µM) in the assay with SK-ES1; 4.5 µg/mL (≈ 17.8 µM) with KHOS-321H; 40 µg/mL (≈ 159 µM) with QG-56; 2.1 µg/mL (≈ 8.33 µM) with MKN-1; 5.2 µg/mL (≈ 20.6 µM) in the assay with NUGC-4; 5.6 µg/mL (≈ 22.2 µM) in the assay with PC-3. The IC50 in the assay with PC-13 was over 100 µg/mL; in the assay with MKN-28, 1.7 µg/mL (≈ 6.74 µM); in the assay on OST, 6.4 µg/mL (≈ 25.4 µM).

As a reminder, the IC50 is the concentration needed to halve the response being measured. Lower therefore signals higher potency.
